UHRF1 MBD2 ctr – blocks human UHRF1 binding to methylated DNA; Q96T88; UHRF1 binding to methylated oligo, TR-FRET; inhibition, % at 4.4 µM; 0.75% of 370,000 active; AID 687016;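 further: UHRF1 SRA domain binding a hemimethylated CpG hairpin DNA probe; 0% = median of test compound wells and 100% = reference inhibitor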
Pemphigus Ab inh – human desmoglein-3 autoantibody binding inhibition | DSG3-coupled beads, scFv-anti-DSG3-GFP binding, flow cytometry; active compounds read low | binding (percent of control), % at 10 µM | 0.48% of 310,000 active | AID 588358;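 active means binding more than 3 SD below its plate's average and above zero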;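 further: hits lower antibody fragment binding to DSG3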
NS3 helicase inh – inhibitors of Hepatitis C virus NS3 helicase | NS3 helicase DNA unwinding, Cy5 molecular beacon fluorescence | inhibition, % at 10.9 µM | 0.56% of 290,000 active | AID 1800;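 active means inhibition above the mean of all tested compounds plus 3 SD, set per campaign, cut at about 35% in these data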;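 further: 0% = DMSO wells and 100% = thioflavine S control wells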
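test system = hepatitis C virus NS3 helicase domain fragment enzyme | reagent = annealed dual-labelled DNA beacon duplex, ATP-started | times = 1 h at 25 °C | detection = Cy5 fluorescence, 0 and 60 min reads | read-out basis = percent inhibition from t60/t0 fluorescence ratio | control set = DMSO and thioflavine S | replication = one well per compound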
MBD2 inh – blocks human MBD2 binding to methylated DNA | Q9UBB5 | TR-FRET, MBD2 binding to methylated oligonucleotide | inhibition, % at 4.4 µM | 0.31% of 370,000 active | AID 686964; in the data active means inhibition above about 13%
Target sequence (Q9UBB5 whole entry, looked up): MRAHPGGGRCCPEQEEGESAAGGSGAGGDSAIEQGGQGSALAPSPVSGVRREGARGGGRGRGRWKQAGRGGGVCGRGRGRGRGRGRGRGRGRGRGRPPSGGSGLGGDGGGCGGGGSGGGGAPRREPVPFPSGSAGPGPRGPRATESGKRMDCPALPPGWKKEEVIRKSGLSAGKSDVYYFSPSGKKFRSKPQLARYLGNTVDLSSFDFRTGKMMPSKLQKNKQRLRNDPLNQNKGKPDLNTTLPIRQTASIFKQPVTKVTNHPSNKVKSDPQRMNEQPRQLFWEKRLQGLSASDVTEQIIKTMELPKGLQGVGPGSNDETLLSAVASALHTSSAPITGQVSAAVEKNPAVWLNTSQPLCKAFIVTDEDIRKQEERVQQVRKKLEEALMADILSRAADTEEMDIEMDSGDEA
DNMT1 inh – inhibitors of human DNMT1; P26358; DNMT1 molecular beacon, Hinp1I cleavage, fluorescence; inhibition (reported as % activation of signal), % at 10 µM; 0.83% of 360,000 active; in the data active means inhibition above about 50%
SUMO1-SIM PPI – modulators of human SUMO1-mediated protein-protein interactions; 0.33% of 360,000 active; SUMO1 binding to a labelled peptide, TR-FRET, 1 h; AID 602429; P63165; inhibition, % at 20 µM; in the data active means inhibition above about 37%
Target sequence (P63165 whole entry, looked up): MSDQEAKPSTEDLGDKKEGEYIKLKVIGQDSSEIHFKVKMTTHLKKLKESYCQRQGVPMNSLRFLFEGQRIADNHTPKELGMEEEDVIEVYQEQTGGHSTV
UHRF1 ctr MBD2 – inhibits human UHRF1 binding to methylated oligonucleotide, MBD2 counter-screen; shares compounds with MBD2 inh; 25% of 1,000 active; TR-FRET; inhibition, % at 4.4 µM;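 further: UHRF1 SRA domain binding a labeled hemimethylated CpG hairpin DNA; 0% = vehicle only and 100% = reference inhibitor with vehicle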
MBD2 confirm – confirmation of human MBD2-DBD methylated oligonucleotide binding inhibitors; shares compounds with MBD2 inh; TR-FRET MBD2-DBD binding to methylated oligonucleotide; AID 720531; 26% of 1,000 active; inhibition, % at 4.4 µM; in the data active means inhibition above about 14%
* hit, by the source's call; · = no result shown. Rows were chosen to be rich in hits. Some 2.5% of all compounds tested hit in one or more screens of this group. Unless noted, no stated cut-off is given here; in the data, active means inhibition above about 21%; inactive means the rest.

SMILES	UHRF1 MBD2 ctr	Pemphigus Ab inh	NS3 helicase inh	MBD2 inh	DNMT1 inh	SUMO1-SIM PPI	UHRF1 ctr MBD2	MBD2 confirm
COc1cccc(-n2c(=O)c3c(C)c(C(=O)N(C)C)sc3n(CC(=O)NCC3CCCO3)c2=O)c1 (stereo not drawn)	-2	·	-1	16*	-3	0	8	4
CCn1c(SCC(=O)c2ccc(O)c(O)c2)nnc1-c1ccc(C)cc1	44*	105	8	15*	14	16	14	5
CCN(C[C@H]1N[C@@](Cc2ccccc2)(C(=O)OC)[C@H]2C(=O)N(C)C(=O)[C@@H]12)C(=O)Nc1ccc(F)cc1	2	97	·	5	1	1	·	·
COc1ccc(NC(=O)CSc2nnc(C)c3ccccc23)cc1	1	160	-1	1	-1	-1	·	·
O=C(c1ccc(COc2ccccc2)o1)N1CCN(S(=O)(=O)c2ccccc2Cl)CC1	1	98	·	-4	-1	-1	·	·
O=C(NC(=S)Nc1ccccc1)c1ccc(-c2ccccc2)cc1	-1	108	8	4	2	-2	·	·
Cc1ccc(-n2nc3c(c2NC(=O)c2cccs2)CS(=O)(=O)C3)c(C)c1	-2	·	4	15*	0	2	6	3
Cc1c(C)n(CCN(C)C)c2ccc(C(=O)OCCN(C)C)cc12	15	102	16	13*	22	-2	24*	11
COc1ccc(Br)cc1/C=c1\sc2nc(-c3ccco3)nn2c1=O	71*	90	·	23*	106*	37	22*	12
CC(Sc1nnc(CN2CCCC2)n1Cc1ccccc1)C(=O)Nc1ccccc1 (stereo not drawn)	2	·	·	34*	0	-3	7	2
CSCC[C@H](NC(=O)OC(C)(C)C)C(=O)NCC1CCC(C(=O)N[C@@H](Cc2ccccc2)C(=O)O)CC1 (stereo partly drawn)	-1	105	-14	2	-6	4	·	·
Cc1nn(Cc2ccc(Cl)cc2)c(C)c1NC(=O)c1cc(-c2ccc3c(c2)OCO3)on1	1	101	-2	0	39	1	·	·
C/C=C/C(=O)Nc1cccc(C2=NOC3(C2)C[C@@H](C(N)=O)N(C(=O)c2cc([N+](=O)[O-])cc([N+](=O)[O-])c2)C3)c1 (stereo partly drawn)	3	104	·	16*	-4	-37	2	3
CC(=O)Nc1c2c(nn1-c1ccc(C)cc1)CS(=O)(=O)C2	1	94	13	70*	2	7	3	1
Cc1ccccc1NC(=O)Cc1nc(COC(=O)CC(C)c2ccccc2)cs1 (stereo not drawn)	1	101	·	20*	1	3	2	5
CCc1c(C)nc(SCC(=O)Nc2c(C)n(C)n(-c3ccccc3)c2=O)[nH]c1=O	1	102	1	20*	0	2	7	1
CCOc1cc(/C=C(/C#N)c2nc3ccccc3[nH]2)ccc1Oc1ccc([N+](=O)[O-])cn1	-4	95	3	-4	35	-5	·	·
COc1ccc(/C=N/NC(=O)c2ccccc2O)cc1Cn1cc([N+](=O)[O-])cn1	0	87	0	3	1	-13	·	·
CC(C)CCn1cnc2c1c(=O)[nH]c(=O)n2Cc1ccccc1	-2	106	-2	90*	9	7	5	2
CCN(c1ccccc1)S(=O)(=O)c1cccc(C(=O)NCC2(N(C)C)CCCCC2)c1	11	86	·	23*	-1	4	3	9
C=C(CC[C@@H](O)C(C)(C)O)[C@H]1CC[C@]2(C)[C@@H]1CCC1[C@@]3(C)CCC(=O)C(C)(C)C3CC[C@]12C (stereo partly drawn)	-4	101	·	-1	-4	2	·	·
COc1ccc(OC)c(NC(=O)CSc2nnc(CNC(=O)c3ccco3)o2)c1	8	·	1	-3	1	-3	·	·
COc1ccc(/C=N/NC(=O)c2cc(O)c(O)c(O)c2)cc1Cn1cc([N+](=O)[O-])cn1	28*	95	7	15*	22	8	20	14*
CN(CC(=O)Nc1ccc(F)cc1)c1ccc(S(=O)(=O)N2CCCC2)cn1	-2	·	1	1	0	0	·	·
C#CCOCCOCCOCCNc1nc(N2CCN(C(=O)[C@H]([C@@H](C)CC)n3cc(CCC(=O)O)nn3)CC2)nc(N2CCN(C(=O)[C@H](CCCCN)n3cc(CCCC)nn3)CC2)n1	10	101	·	25*	5	0	9	7
SMILES	UHRF1 MBD2 ctr	Pemphigus Ab inh	NS3 helicase inh	MBD2 inh	DNMT1 inh	SUMO1-SIM PPI	UHRF1 ctr MBD2	MBD2 confirm
Cc1nc(N)sc1-c1csc(NCc2ccccc2)n1	-5	105	19	-3	-38	11	·	·
O=C(Nc1ccc(NC(=O)c2cccc([N+](=O)[O-])c2)cc1)c1cccc([N+](=O)[O-])c1	-2	104	1	-6	4	-21	·	·
CN(C)/C=C1/C(=O)N(c2ccc([N+](=O)[O-])cc2)N=C1c1ccccc1	-5	·	19	-1	·	·	·	·
CCCOc1cccc(C(=O)NCCNC(=O)c2ccccn2)c1	0	96	-5	2	1	2	·	·
C=CCn1c(SCC(=O)OC(C)C)nnc1-c1ccc(C)cc1	0	·	·	14*	·	·	8	4
Cc1[nH]n(-c2ccccc2)c(=O)c1C(c1ccc(O)c([N+](=O)[O-])c1)c1c(C)[nH]n(-c2ccccc2)c1=O	15	96	12	15*	-11	6	2	-4
Cc1nc(S/C(=C\c2ccc(-c3ccc(C(=O)O)c(Cl)c3)o2)C(=O)O)n[nH]1	88*	91	20	27*	91*	57*	53*	10
CCCCOc1ccc(-c2c(C#N)c(N)nc(SCC(N)=O)c2C#N)cc1	3	113	-45	5	3	-17	·	·
CCn1c(C)nc2cc(C(=O)N/N=C/c3ccc(O)c(O)c3O)ccc21	19	2.7*	34	16*	-3	9	3	2
Cc1ccccc1NC(=O)CSc1nc(COc2ccccc2)nc2ccccc12	15	94	0	4	12	1	·	·
COc1ccc(-c2c(-c3cccc(C)c3)oc3ccc(-c4ccc5c(c4)OCO5)cc23)cn1	-5	95	·	-3	7	-4	·	·
O=c1c2cc(O)c(O)cc2oc2cc(O)c(C3OC(CO)C(O)C(O)C3O)c(O)c12 (stereo not drawn)	60*	99	·	43*	8	16	45*	40*
NS(=O)(=O)c1cccc(NC(=O)c2cccc(N3C(=O)c4ccccc4C3=O)c2)c1	-1	108	·	3	-3	-17	·	·
Cn1c(=O)c2c(ncn2CC2OCCO2)n(C)c1=O	1	103	8	35*	-11	0	8	2
CN(C)CCCn1c(N)c(C#N)c2nc3ccccc3nc21	-6	98	12	-6	1	-7	·	·
Cn1cc(C[C@H](NC(=O)OC(C)(C)C)C(=O)N[C@@H](CO)Cc2ccccc2)c2ccccc21	2	99	·	26*	-2	1	7	2

Source: PubChem BioAssay
